UPR CHOP act – activators of apoptotic CHOP UPR arm, primary screen, cell-based, CHO-CHOP luciferase reporter, luminescence, uHTS; activation, % at 10 µM; UPR activation; percent of tunicamycin response over DMSO baseline; 0.34% of 330,000 active; AID 449763, 2010;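 active = at 10 µM dose, activation of 40% or more, normalized to positive control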;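 note: 100% = tunicamycin at 10 µg/mL and 0% = DMSO alone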
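Test system: CHO-CHOP cells, stable luciferase reporter of PERK-eIF2a-CHOP signalling | Quantity: 500 CHO-CHOP cells per well | Buffer or medium: F12 plus 10% serum | Compound dosing: 10 µM single point, 0.5% DMSO | Schedule: 6 h compound treatment, 37 °C | Signal: Luciferase luminescence | Control set: Tunicamycin high control, DMSO low control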
aDG glyco up – activators of alpha-DG glycosylation, primary screen, uHTS, Pro5-aDG cells, AlphaScreen. alpha-DG glycosylation AlphaScreen (IIH6); 0% Pro5, 100% B10-LARGE cell signal. activation, % at 10 µM. 0.22% of 360,000 active. AID 624168, 2012;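 active = activation of at least 8% versus controls, or a plate z-score of at least 8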;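 note: Pro5 are CHO cells carrying HIG-tagged alpha-DG that lacks glycosylation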
CHOP inhibitor – inhibitors of CHOP promoter induction, primary screen, cell-based, unfolded protein response, luciferase reporter; CHO-K1 CHOP-promoter luciferase, tunicamycin-induced, 15-18 h; inhibition, % at 10 µM; 3.8% of 220,000 active;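 active = compounds that reduced the stress-induced luciferase reporter signal by more than about 70% of percent inhibition, limit read from the data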;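 note: 0% = tunicamycin plus vehicle and 100% = wells without tunicamycin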
XBP1 UPR activ – activators of adaptive XBP1 UPR arm, primary screen, cell-based, CHO-XBP1 luciferase reporter, luminescence, uHTS | IRE1-XBP1 UPR activation; percent of tunicamycin response, DMSO as zero | activation, % at 20 µM | 0.33% of 330,000 active;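 active = versus positive control, 20 µM dose yields 30% or more activation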;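 note: 100% = tunicamycin at 10 µg/mL and 0% = DMSO only wells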
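Test system: CHO-XBP1 luciferase reporter cells | Buffer or medium: Serum-containing F12 medium, 10% FBS | Schedule: 6 h compound exposure at 37 °C, 5% CO2 | Detection: Steady-Glo luciferase glow luminescence, 10 min after reagent addition | Read-out basis: Activation, % of tunicamycin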
GRIN3A LBD mod – binders of NR3A ligand-binding domain, primary screen, biophysical, differential scanning fluorimetry, uHTS | AID 1259313, 2017 | NR3A LBD differential scanning fluorimetry, Tm shift; 0% = protein alone, 100% = glycine-bound protein | 2.5% of 340,000 active | Glutamate receptor ionotropic, NMDA 3A (GRIN3A) ligand-binding domain | Tm shift relative to glycine control, % at 25 µM;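 active = melting temperature shift of at least 10% of the positive control shift, at one fixed dose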
MPTP block – mitochondrial permeability transition pore inhibitors, primary screen, biochemical, isolated mouse mitochondria, absorbance; Ca2+ swelling absorbance, 30 min; inhibition, % at 10 µM; 1.4% of 360,000 active;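 active = inhibition of 50% or more, scaled per plate between neutral and stimulator controls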;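 note: 0% = DMSO wells given calcium and 100% = 1 mM EGTA wells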
* marks the source's active call; other numbers are inactive results; . = not tested or not shown. Shown are actives, neighbours in structure and some others; about 5.6% of the full set was active somewhere.

SMILES	UPR CHOP act	aDG glyco up	CHOP inhibitor	XBP1 UPR activ	GRIN3A LBD mod	MPTP block
O=C(/C=C/c1cccs1)Nc1nccs1	2	0	14	1	-10	-1
COc1cc(/C=N/Nc2nc(C)cc(C)n2)ccc1O	.	0	.	.	.	-2
CCCCCCC1CC(CSc2ncn[nH]2)OC1=O (stereo not given)	2	0	26	-1	15*	-1
Cc1ccc(NC(=O)c2ncn(CC(=O)NCc3nc4ccccc4[nH]3)n2)cc1C	2	0	.	-3	17*	0
O=C(/C=C/c1ccccc1Cl)NCCc1ccc(F)cc1	0	0	4	-2	14*	3
COc1cc(/C=N/NC(=O)Nc2cccc3nsnc23)cc(OC)c1OC	.	0	84*	.	-2	4
CN[C@H]1C[C@H]2c3cc(-c4ccccc4)ccc3CCN2C(=O)[C@H]1[C@H](C)O	.	0	.	.	.	0
Cc1ccc(N2CCN(C(=O)CNS(=O)(=O)c3ccc(Br)s3)CC2C)cc1 (stereo not given)	-1	1	72*	-4	-1	-1
CCOC(=O)c1ccc(NC(=O)Cn2nc(C)c3ccccc3c2=O)cc1	0	0	.	-3	1	1
COc1ccc(CCNC(=O)C/C(C)=N/NC(=O)C23CC4CC(CC(C4)C2)C3)cc1OC	0	0	23	-2	30*	0
C#CCOCCOCCOCCNc1nc(N2CCN(C(=O)CCCCCCCCCCNC(=O)[C@H](CCCCN)n3cc(CCO)nn3)CC2)nc(N2CCN(C(=O)CCCCCCCCCCNC(=O)[C@H](CCCN=C(N)N)n3cc(C[C@@H](C)CC)nn3)CC2)n1	-2	0	.	1	26*	-12
Cc1ccc(/C=C2\SC(=S)N(CCCC(=O)NNC(=O)c3ccccc3O)C2=O)cc1	-8	0	98*	-6	-3	21
CN(C)c1ccc(/C=C/c2c([N+](=O)[O-])c(=O)n(C)c(=O)n2C)cc1	1	0	.	-3	2	1
COC(=O)c1sccc1NC(=O)Nc1cccc(F)c1	2	0	5	6	10*	14
O=C(Cn1c(=O)oc2cc(S(=O)(=O)N3CCCC3)ccc21)N1CCc2ccccc2C1	-1	0	85*	-2	-2	0
COc1ccc2oc(C(=O)Nc3ccccn3)c(C)c2c1	-1	0	.	-6	0	1
CCOc1ccccc1C(=O)NN1CCOCC1	0	0	.	-6	1	1
CC(C)(C)N1CC(C(=O)Nc2ccc(C(N)=O)cc2)CC1=O (stereo not given)	.	0	.	.	.	-1
Cc1ccc(N/C(N)=N/c2nc(CSc3nnc(N)s3)cc(=O)[nH]2)cc1	-2	0	6	-1	0	1
CCCCNC(=O)C1(C)CCN1C(=O)c1cccnc1Oc1ccccc1 (stereo not given)	.	0	.	.	.	-2
O=C(N/N=C/c1ccccn1)c1ccc(NC(=O)c2cccc([N+](=O)[O-])c2)cc1	1	0	13	-2	2	0
COc1cc2nc(CN(CCC(C)C)Cc3nc4cc(OC)c(OC)cc4c(=O)[nH]3)[nH]c(=O)c2cc1OC	-1	0	-13	3	11*	0
COc1ccc(-n2cnc(=S)[nH]c2=S)cc1	.	0	.	.	18*	0
Cc1ccc(C)c(OCC(=O)Nc2nc3ccc([N+](=O)[O-])cc3s2)c1	1	0	63	-1	-1	13
CCCN(C(=O)COC(=O)CNC(=O)c1ccc2ccccc2c1)c1c(N)n(Cc2ccccc2)c(=O)[nH]c1=O	3	0	.	-1	21*	0
SMILES	UPR CHOP act	aDG glyco up	CHOP inhibitor	XBP1 UPR activ	GRIN3A LBD mod	MPTP block
O=c1c(-c2ccccc2)c(-c2ccccc2)oc2cc(O)cc(O)c12	4	0	.	20	20*	1
Cc1cccc(N(CC(=O)NCCc2ccccc2)C(=O)c2csnn2)c1	1	0	.	-4	3	-3
COc1cccc(C(=O)NCC(C)(C)SCc2ccc(F)cc2)c1	-1	0	.	-4	10*	1
CCSc1nc(C)cc(C)c1S(=O)(=O)c1ccccc1C	1	0	71*	-5	-11	0
CCOC(=O)c1c(-n2cccc2)sc2c1CCCC2=O	0	0	8	-2	-1	2
Cn1ccsc1=NC(=O)c1cccc(C#N)c1	3	0	.	-3	-2	-3
CCOC(=O)c1c(C)cccc1OCC(N)=O	1	0	43	-2	25*	-2
CCS(=O)(=O)N1CCN(c2ccc([N+](=O)[O-])c(N3CCOCC3)c2)CC1	-1	0	26	-1	16*	-1
O=C(COC(=O)C12CC3CC(CC(C3)C1)C2)NCCc1ccccc1	1	0	77*	-3	2	-1
N=c1oc2ccccc2cc1C(=O)Nc1ccccc1	-7	0	.	-9	-3	2
C[C@H](CO)N1C[C@H](C)[C@@H](CN(C)S(=O)(=O)c2ccccc2)Oc2c(NC(=O)NC3CCCCC3)cccc2C1=O	3	0	.	3	1	1
CC(C)c1ccc(CN2CC(C(=O)Nc3ccccc3)CC2=O)cc1 (stereo not given)	-1	0	23	1	15*	2
Cc1cccc(OCC(=O)N/N=C/CC(C)c2ccccc2)c1C (stereo not given)	2	0	77*	0	-6	-2
COc1ccc(/C=N/NC(=O)c2nc(-c3ccccc3)cc(-c3ccccc3)n2)cc1OC	13	0	-19	8	-1	-7
CC(C)(C)c1ccc(OCC(=O)NNC(=O)C2CCCO2)cc1 (stereo not given)	1	0	8	0	-1	0
CCOc1ccccc1C(=O)NCC(=O)NNC(=O)c1csc(N2CCOCC2)n1	.	0	.	.	.	0
CC(C)=CCc1c([C@@H]2CCc3ccc(O)cc3O2)cc2c(c1O)OC(C)(C)C=C2	0	0	.	-2	-4	0
O=[N+]([O-])c1cnc(Sc2ccncn2)s1	-9	0	107*	-10	2	4
Cc1cc(C)cc(NS(=O)(=O)c2c(C)[nH]c(=O)[nH]c2=O)c1	0	0	.	-5	0	0
C[C@H]1CN(S(=O)C(C)(C)C)[C@@H](CCO)/C1=C\CCO (stereo not given in full)	.	0	.	.	0	0
Cc1cc(N/N=C/c2ccc(Cl)cc2)nc(NCc2ccccc2)n1	1	3	69	3	27*	39

Source: PubChem
